Assay results published in ChEMBL document CHEMBL3758100, “4H-Chromene-based anticancer agents towards multi-drug resistant HL60/MX2 human leukemia: SAR at the 4th and 6th positions” (Bioorg Med Chem, 2016).

Assays:
[1] = Cytotoxicity against human HL60 cells assessed as cell growth inhibition after 48 hrs by cell titer blue cell viability assay; format: functional, cell-based; settings: HL-60, 48 h
How it was run: (§1)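 HL60 or HL60/MX2 cells kept in RPMI 1640 with 10% FBS and 1% penicillin–streptomycin at 37 °C, 5% CO2. Seeded at 1 × 10^4 cells/well and exposed to serial dilutions (1% DMSO final; 1% DMSO medium as control) in triplicate for 48 h. Viability read by CellTiter-Blue. IC50 fitted with a dose–response model; at least three biological repeats on different days; mean ± SD.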

[2] = Cytotoxicity against human HL60/MX2 cells assessed as cell growth inhibition after 48 hrs by cell titer blue cell viability assay; format: functional, cell-based; settings: HL60/MX2, 48 h; how it was run: as §1
HL-60 = experiment: Selectivity ratio of IC50 for human HL60/MX2 cells to IC50 for human HL60 cells; format: functional
How it was run: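 Ratio of IC50 in HL60/MX2 over HL60, both from the 48 h CellTiter-Blue growth-inhibition assay. IC50s are means of at least three biological repeats. Two-tailed Student t test between the two cell lines.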

| SMILES | IC50 [1] [µM] | IC50 [2] [µM] | Ratio IC50 (HL-60) |
| --- | --- | --- | --- |
| C#CCOC(=O)CC1C(C(=O)OCC#C)=C(N)Oc2ccc(-c3cc(OC)cc(OC)c3)cc21 (configuration not stated) | 1.16 | 0.86 | 0.74 |
| C#CCOC(=O)CC1C(C(=O)OCC#C)=C(N)Oc2ccc(-c3cccc(N)c3)cc21 (configuration not stated) | 1.73 | 0.54 |  |
| C#CCOC(=O)C1=C(N)Oc2ccc(-c3cc(OC)cc(OC)c3)cc2C1CC(=O)CCC (configuration not stated) | 6.9 | 5.4 | 0.78 |
| C#CCOC(=O)C1=C(N)Oc2ccc(-c3cc(OC)cc(OC)c3)cc2C1CC(O)CCC (configuration not stated) | 46.6 | 35.8 | 0.77 |
| CCCC(=O)CC1C(C(=O)OCC)=C(N)Oc2ccc(-c3cc(OC)cc(OC)c3)cc21 (configuration not stated) | 27.3 | 11.7 | 0.43 |
| C#CCOC(=O)C1=C(N)Oc2ccc(-c3cc(OC)cc(OC)c3)cc2C1CC(=O)c1ccccc1 (configuration not stated) | 7.3 | 5.9 | 0.81 |
| CCOC(=O)C1=C(N)Oc2ccc(-c3cc(OC)cc(OC)c3)cc2C1CC(=O)c1ccccc1 (configuration not stated) | 109 | 41 | 0.38 |
| C#CCOC(=O)CC1C(C(=O)OCC#C)=C(N)Oc2cc3c(cc21)-c1cc(OC)cc(OC)c1CO3 (configuration not stated) | 41.9 | 7.4 | 0.18 |
| C#CCOC(=O)CC1C(C(=O)OCC#C)=C(N)Oc2cc(C)c(-c3cccc(N)c3)c(C)c21 (configuration not stated) | 50.5 | 82.2 | 1.63 |
| C#CCOC(=O)C1=C(N)Oc2ccc(-c3cc(OC)cc(OC)c3)cc2C1CC(O)c1ccccc1 (configuration not stated) | 100 | 54 | 0.54 |
| CCOC(=O)CC1C(C(=O)OCC)=C(N)Oc2ccc(-c3cc(OC)cc(OC)c3)cc21 (configuration not stated) | 5.4 | 1.7 | 0.32 |
